Shown are actives, neighbours in structure and some others; about 1.7% of the full set was active somewhere.
SUMO1-SIM PPI: SUMO1-SIM interaction modulation; P63165; 0.33% of 360,000 active; AID 602429; inhibition, % at 20 µM; SUMO1 binding to a labelled peptide, TR-FRET, 1 h; in the data active = inhibition above about 37%
Target sequence (P63165 whole entry, looked up): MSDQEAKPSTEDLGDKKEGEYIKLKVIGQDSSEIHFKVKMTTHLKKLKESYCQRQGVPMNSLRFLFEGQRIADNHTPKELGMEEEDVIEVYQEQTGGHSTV
STEP inh: STEP (human) phosphatase inhibition; P54829; recombinant STEP, OMFP fluorogenic substrate, fluorescence; inhibition, % at 20 µM; 0.25% of 360,000 active; AID 588621;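 active = inhibition at 20 µM, scaled per plate between control wells, above about 37%, limit read from the data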
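Test system: STEP tyrosine phosphatase / Reagent: OMFP at 25 µM / Doses: 20 µM, 1% DMSO / Read-out: percent inhibition scaled to no-enzyme and uninhibited-enzyme controls, plate-pattern corrected / Detection: FITC-channel fluorescence of OMFP product / Medium: Bis-Tris buffer pH 6.0, 2.5 mM DTT, 0.005% Tween 20 / Schedule: 20 min at room temperature, dark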
DNMT1 inh: blocks human DNA methyltransferase DNMT1; DNMT1 molecular beacon, Hinp1I cleavage, fluorescence; inhibition (reported as % activation of signal), % at 10 µM; 0.83% of 360,000 active; AID 588458; in the data active = inhibition above about 50%
Scp1 inh: Scp-1 (human) phosphatase inhibition. 0.88% of 340,000 active. AID 493091. Q9GZU7. inhibition, % at 20 µM. Recombinant Scp1, phosphopeptide, malachite green phosphate absorbance;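 active = inhibition above about 50% at 20 µM, limit read from the data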
Target sequence (Q9GZU7 76-261 limits assumed): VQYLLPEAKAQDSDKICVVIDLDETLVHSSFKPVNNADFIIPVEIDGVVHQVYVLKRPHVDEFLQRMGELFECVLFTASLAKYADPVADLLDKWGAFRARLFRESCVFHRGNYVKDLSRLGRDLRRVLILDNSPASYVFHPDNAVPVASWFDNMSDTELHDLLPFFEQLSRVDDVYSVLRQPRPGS
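System: SCP-1 catalytic domain; Reagent: Phospho 17-mer peptide substrate; Doses: one concentration, 20 µM, with 1.0% DMSO; Incubation: 45 min room-temperature reaction, 5 min colour, 30 min stabiliser; Signal: Phosphate-binding colour reagent, absorbance read at 630 nm.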
Casp6 inh: blocks human caspase-6 cleavage activity | P55212 | purified caspase-6, Z-VEID-R110 cleavage fluorescence | inhibition, % at 12.5 µM | 0.53% of 350,000 active | AID 686996;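 active = mean inhibition across replicates at least about 35%, with every replicate also reaching that limit, limit read from the data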
LMPTP block: blocks human LMPTP phosphatase. P24666. recombinant LMPTP-A, OMFP fluorogenic substrate, fluorescence intensity. inhibition, % at 20 µM. 0.22% of 360,000 active. AID 651560;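 active = compounds that cut the enzyme signal by at least half of the control window in the single-dose screen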
Target sequence (P24666 whole entry, looked up): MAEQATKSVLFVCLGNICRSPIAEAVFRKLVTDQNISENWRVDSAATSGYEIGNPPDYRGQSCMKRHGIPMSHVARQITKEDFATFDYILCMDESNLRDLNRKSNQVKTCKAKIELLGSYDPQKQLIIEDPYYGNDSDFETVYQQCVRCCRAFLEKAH
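Test system: LMPTP-A phosphatase enzyme; input: 0.625 nM LMPTP-A final; reagent: OMFP substrate, 400 µM final; compound dosing: 20 µM single dose, 3% DMSO; incubation: 50 min dark incubation at room temperature; measured by: endpoint fluorescence intensity from OMFP dephosphorylation; measure: % inhibition relative to no-enzyme and uninhibited control wells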
A number is an active result; i = inactive; nt = no result shown.

SMILES	SUMO1-SIM PPI	STEP inh	DNMT1 inh	Scp1 inh	Casp6 inh	LMPTP block
COc1ccccc1NC(=O)CCCC(=O)OCC(F)(F)C(F)F	i	i	i	i	nt	i
N#Cc1c(NC(=O)Cn2c(=O)oc3ccccc32)oc(-c2ccccc2)c1-c1ccccc1	41	i	i	i	nt	i
Cc1c(C)c2cc(Cl)c(O)c(CN(C)C)c2oc1=O	i	i	i	i	nt	i
O=C(NN1C(=O)/C(=C/C=C/c2ccco2)SC1=S)c1ccncc1	101	55	84	72	76	i
COc1ccc(-n2nnnc2/C(=C/N(C)C)C(=O)c2ccccc2)cc1	i	i	i	i	i	i
COc1cc(SC)ccc1C(=O)OC(C)C(=O)NC1CCCC1 (stereo unspecified)	i	i	i	i	38	i
O=S(=O)(Cc1ccccc1)N1CCN(Cc2ccc(Br)cc2)CC1	i	i	i	i	i	i
O=C(O)c1ccc2c(c1)[C@@H]1C=CC[C@@H]1[C@H](c1ccccn1)N2	i	i	111.3	i	nt	i
Cc1cc(=O)n2ncnc2n1COCCO	i	i	i	i	nt	i
CN(C)CCCNc1nc2cc(-c3ccccc3CO)sc2c(=O)n1C	i	i	i	nt	i	i
COC(=O)c1cccc(Nc2nc(-c3cccnc3)nc3ccccc23)c1	46	i	i	i	i	i
O=C1CCCN1CCCNS(=O)(=O)c1ccc(Br)cc1	i	i	i	i	i	i
CC1=C(C(=O)OCc2ccc3c(c2)OCO3)C(c2ccc(O)c([N+](=O)[O-])c2)NC(=O)N1 (stereo unspecified)	i	i	i	i	i	i
COc1ccc2c(c1O)Cc1ccccc1C2=O	55	i	i	i	nt	i
CC(=O)Nc1ccc2c(c1)OCCO2	i	i	i	i	nt	i
O=C(Nc1ccc2c(c1)OCCO2)C(CCc1ccccc1)N1CCN(C/C=C/c2ccccc2)CC1 (stereo unspecified)	i	i	i	nt	i	i
COc1ccc(NC(=O)Cn2nnc(C(=O)NCc3cccs3)c2N)cc1OC	i	i	i	i	i	i
O=C(C[C@@H]1CC[C@@H](NC(=O)C2CCC2)[C@H](CO)O1)NCc1ccncc1	nt	nt	nt	nt	i	nt
COc1ccc(C(=O)Nc2ccc3ccccc3c2)cc1OC	i	i	i	i	i	i
CN(CC(=O)Nc1ccc(F)c(F)c1F)C(=O)CCc1nc2sc3c(c2c(=O)[nH]1)CCCC3	i	i	i	i	42	i
CCOC(=O)c1sc(NC(=O)c2ccc(OC)cc2)nc1C	55	i	i	i	i	i
CC1(C)C2C(Cl)(Cl)C2(C)c2ccccc2N1C=O (stereo unspecified)	i	i	i	i	i	i
CC1(C)CC(=O)C(C=Nc2cccnc2/N=C/C2=C(O)CC(C)(C)CC2=O)=C(O)C1	i	i	i	i	41	i
Cc1ccc(CNc2nc3c([nH]2)c(=O)n(C)c(=O)n3C)cc1	50	i	i	i	nt	i
C[C@H]1CN([C@@H](C)CO)C(=O)c2cc(-c3ccccc3)cnc2O[C@@H]1CN(C)C(=O)C1CCOCC1	nt	nt	nt	nt	i	nt
SMILES	SUMO1-SIM PPI	STEP inh	DNMT1 inh	Scp1 inh	Casp6 inh	LMPTP block
N/C(Cc1ccc(Cl)cc1Cl)=N\OC(=O)c1ccccc1F	i	i	i	i	i	i
COc1ccc(C=NCC2COc3ccccc3O2)cc1OC (stereo unspecified)	i	i	i	i	i	i
COc1cc(C(=O)Nc2ccc3c(c2)Cc2ccccc2-3)cc(OC)c1OC	i	i	i	i	i	i
COc1cc(CC(NC(C)=O)C(=O)NC2CCN(c3nc(C)cc(C)c3C#N)CC2)cc(OC)c1 (stereo unspecified)	41.7	i	i	i	nt	i
COCCN(C(=O)COC(=O)/C=C/c1ccco1)c1c(N)n(Cc2ccccc2)c(=O)[nH]c1=O	i	i	i	i	43.2	i
O=C1c2ccccc2-c2onc3c(N4CCN(CCO)CC4)cc(N4CCN(C(=O)c5ccco5)CC4)c1c23	56	i	i	i	i	i
CC1COc2ccccc2N1S(=O)(=O)c1cc(Cl)ccc1Cl (stereo unspecified)	i	i	i	i	i	i
COc1ccc(NC(=O)Nc2ccccc2F)c([N+](=O)[O-])c1	i	i	i	i	39	i
